Drawing on ChEMBL document CHEMBL3259600, “Synthesis and biological evaluation of some new pyrazoline substituted benzenesulfonylurea/thiourea derivatives as anti-hyperglycaemic agents and aldose reductase inhibitors” (Eur J Med Chem, 2014), this text covers Activity, Rf and IC50 for 18 compounds.

The test system of data set [1] is Rattus norvegicus. The data set can be described thus: Antihyperglycemic activity in glucose-fed hyperglycaemic Wistar albino rat assessed as inhibition of postprandial hyperglycemia at 0.05 mM/kg, po administered via gavage 30 mins prior to glucose challenge measured 60 mins after glucose load. Also on record: scale not given: the % may be the effect or the level left. Format: functional. The method in brief: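 Rats fasted at least 16 h with water available, groups of six. Vehicle 1% w/v CMC in distilled water, 10 ml/kg, given orally. Glucose load 3 g/kg 30 min after treatment. Retro-orbital blood sampled just before and 60 min after the load. Glucose tolerance by AUC, percent activity from AUC against vehicle group, Dunnett's test.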

The nature of data set [2]: Retardation factor of the compound using toulene-ethyl acetate-formic acid at ratio of 5:4:1 as solvent system by thin layer chromatography. Format: physicochemical.
The target in data set [3] is Aldo-keto reductase family 1 member B1 (Rattus norvegicus, UniProt P07943). Description: Inhibition of aldose reductase in rat lens by spectrophotometer analysis. The method in brief: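 Crude enzyme from rat lens homogenized in 9 volumes 100 mM potassium phosphate pH 6.2, spun 15,000 × g for 30 min at 4 °C, supernatant used. Assay in 50 mM potassium phosphate pH 6.2 with 0.4 M lithium sulphate, 5 mM β-mercaptoethanol, 10 mM DL-glyceraldehyde, 0.1 mM NADPH, at 37 °C. DMSO-dissolved compound preincubated 5 min, reaction started with NADPH, read spectrophotometrically, triplicate. IC50 by non-linear regression of % inhibition vs log concentration.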

The nature of data set [4]: Retardation factor of the compound using chloroform-acetone at ratio of 9:1 as solvent system by thin layer chromatography. Format: physicochemical.
The nature of data set [5]: Retardation factor of the compound using chloroform-acetone at ratio of 8:2 as solvent system by thin layer chromatography. It counts as physicochemical.

As to `COc1ccc(C2CC(c3ccc(N(C)C)cc3)=NN2c2ccc(S(=O)(=O)NC(=S)NCc3ccccc3)cc2)cc1` (centres undefined), the Activity in data set [1] was 11.7%. The Rf in data set [2] is 0.65.
A word on the IC50: it is the concentration that gives 50% inhibition. Take `CN(C)c1ccc(C2=NN(c3ccc(S(=O)(=O)NC(=S)NCc4ccccc4)cc3)C(c3ccccc3)C2)cc1` (centres undefined): the Activity in data set [1] came to 24.2%. Moreover, the IC50 in data set [3] (read-out: IC50) is 90.1 nM. In addition, in data set [2], the Rf came to 0.88.
Turning to `CCCCNC(=S)NS(=O)(=O)c1ccc(N2N=C(c3ccc(N(C)C)cc3)CC2c2ccc(Cl)cc2)cc1` (centres undefined), the Activity in data set [1] was determined as 18.9%. For the same compound, in data set [3] (read-out: IC50), the IC50 is 17.5 nM. Further, the Rf in data set [2] was 0.66.
As to `CCCCNC(=S)NS(=O)(=O)c1ccc(N2N=C(c3ccc(N(C)C)cc3)CC2c2ccc(OC)cc2)cc1` (centres undefined), the Activity in data set [1] came out at 17.2%. Besides, the Rf in data set [2] came out at 0.9.
Take `COc1cc(C2CC(c3ccc(N(C)C)cc3)=NN2c2ccc(S(=O)(=O)NC(=O)NCc3ccccc3)cc2)cc(OC)c1OC` (centres undefined): the Activity in data set [1] was 29.3%. In addition, in data set [4], the Rf was determined as 0.83.
Regarding `CN(C)c1ccc(C2=NN(c3ccc(S(=O)(=O)NC(=O)NCc4ccccc4)cc3)C(c3ccccc3Cl)C2)cc1` (centres undefined), the Activity in data set [1] stood at 4.7%. For the same compound, the IC50 result in data set [3] is reported as “Not Active”. For the same compound, in data set [2], the Rf is 0.79.
For `CN(C)c1ccc(C2=NN(c3ccc(S(=O)(=O)NC(=S)NCc4ccccc4)cc3)C(c3ccc(Cl)cc3)C2)cc1` (centres undefined), the Activity in data set [1] is given as 4.2%. Further, the Rf in data set [2] is 0.87.
As for `Cc1ccc(C2CC(c3ccc(N(C)C)cc3)=NN2c2ccc(S(=O)(=O)NC(=O)NCc3ccccc3)cc2)cc1` (centres undefined), in data set [1], the Activity is 12%. Besides, the Rf in data set [5] came out at 0.88.
`CN(C)c1ccc(C2=NN(c3ccc(S(=O)(=O)NC(=S)NCc4ccccc4)cc3)C(c3ccccc3Cl)C2)cc1` (centres undefined): in data set [1], the Activity is on record as 15.3%. Moreover, the IC50 in data set [3] (read-out: IC50) stood at 85 nM. The Rf in data set [2] is listed as 0.75.
Consider `Cc1ccc(C2CC(c3ccc(N(C)C)cc3)=NN2c2ccc(S(=O)(=O)NC(=S)NCc3ccccc3)cc2)cc1` (centres undefined), for which, in data set [1], the Activity amounted to 21.7%. Also, the IC50 in data set [3] (read-out: IC50) came to 69.9 nM. Further, in data set [4], the Rf was found to be 0.9.
Take `Cc1ccc(S(=O)(=O)NC(=O)NN2CC3CCCC3C2)cc1` (centres undefined) [GLICLAZIDE]: in data set [1], the Activity came out at 25.4%.
As to `CN(C)c1ccc(C2=NN(c3ccc(S(=O)(=O)NC(=S)NC4CCCCC4)cc3)C(c3ccccc3)C2)cc1` (centres undefined), the Activity in data set [1] is 2.7%. In addition, the IC50 in data set [3] (read-out: IC50) stood at 17.8 nM. In addition, the Rf in data set [2] came to 0.97.
With `CN(C)c1ccc(C2=NN(c3ccc(S(=O)(=O)NC(=O)NCc4ccccc4)cc3)C(c3ccc(Cl)cc3)C2)cc1` (centres undefined), in data set [1], the Activity stood at 6.7%. Also, the Rf in data set [2] came out at 0.78.
As to `COc1ccc(C2CC(c3ccc(N(C)C)cc3)=NN2c2ccc(S(=O)(=O)NC(=O)NCc3ccccc3)cc2)cc1` (centres undefined), in data set [1], the Activity came out at 17.5%. In data set [3], the IC50 entry is “Not Active”. For the same compound, the Rf in data set [2] turned out to be 0.7.
With `CCCCNC(=S)NS(=O)(=O)c1ccc(N2N=C(c3ccc(N(C)C)cc3)CC2c2ccccc2)cc1` (centres undefined), the Activity in data set [1] turned out to be 10.5%. The IC50 in data set [3] (read-out: IC50) stood at 43 nM. In data set [2], the Rf came to 0.88.
For `COc1cc(C2CC(c3ccc(N(C)C)cc3)=NN2c2ccc(S(=O)(=O)NC(=S)NCc3ccccc3)cc2)cc(OC)c1OC` (centres undefined), in data set [1], the Activity is recorded as 28.6%. Besides, the Rf in data set [2] was 0.92.
For `COc1ccc(C2CC(c3ccc(N(C)C)cc3)=NN2c2ccc(S(=O)(=O)NC(=O)NCc3ccccc3)cc2)cc1OC` (centres undefined), in that order: 18% and 0.56.
As to `CN(C)c1ccc(C2=NN(c3ccc(S(=O)(=O)NC(=O)NCc4ccccc4)cc3)C(c3ccccc3)C2)cc1` (centres undefined), the Activity in data set [1] is reported as 15.5%. Also, the IC50 result in data set [3] is recorded as “Not Active”. Further, in data set [2], the Rf stood at 0.85.
